Converted amounts (≈) assume the structure as drawn.
How the values were obtained:
[1] = test system: Bacillus subtilis; assay: Minimum inhibitory concentration required against Bacillus subtilis was determined; format: functional
In short: (§1)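 MICs against aerobic bacteria were determined by broth microdilution as recommended by NCCLS. Each compound was tested once against each strain. Standard error per run is 1 dilution.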

[2] = Minimum inhibitory concentration required against […] faecalis ATCC strain was determined; format: functional; conditions: Enterococcus faecalis; in short: as §1
[3] = test system: Enterococcus faecalis; assay: Minimum inhibitory concentration required against Enterococcus faecalis VRE strain was determined; format: functional; in short: as §1
[4] = test system: Streptococcus pneumoniae; assay: Minimum inhibitory concentration required against Streptococcus pneumoniae; format: functional; in short: as §1
[5] = molecular target: T1, Holo-[acyl-carrier-protein] synthase (Bacillus subtilis (strain 168), UniProt P96618); assay: In vitro inhibitory activity against Holo-[acyl-carrier-protein] synthase was determined using Bacillus subtilis GST-Acp-HTRFassay
T1 sequence (P96618 whole entry): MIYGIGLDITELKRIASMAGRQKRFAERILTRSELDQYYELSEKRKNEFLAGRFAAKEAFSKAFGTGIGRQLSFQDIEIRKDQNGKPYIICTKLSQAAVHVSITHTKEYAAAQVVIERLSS
In short: (§2)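 B. subtilis AcpS at 15 ng/mL was incubated with biotin-CoA and GST-ACP as acceptor. Buffer was 50 mM Tris·HCl pH 8.0 with 7.5 mM MgCl2, 3.75 mM DTT, 0.0375% Tween-20 and BSA. The reaction ran 3 h at room temperature. It was stopped with EDTA/KF containing europium cryptate anti-GST antibody plus streptavidin–allophycocyanin, and read by HTRF. Standard error per run is 10%.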

[6] = molecular target: T1, Holo-[acyl-carrier-protein] synthase; assay: In vitro inhibitory activity against acyl carrier protein synthase (AcpS) in Bacillus subtilis GST-Acp-HTRFassay; in short: as §2

O=C(O)c1cc(Br)ccc1/N=C/c1nc(-c2ccc(C(F)(F)F)c(F)c2)oc1O
MIC [1]: 50 µM (≈ 23.7 µg/mL) | MIC [2]: 25 µM (≈ 11.8 µg/mL) | MIC [3]: 25 µM (≈ 11.8 µg/mL) | MIC [4]: 12.5 µM (≈ 5.91 µg/mL) | IC50 [5]: 1500 nM

O=C(O)c1cc(Cl)ccc1/N=C/c1nc(-c2ccc(C(F)(F)F)c(F)c2)oc1O
MIC [1]: 50 µM (≈ 21.4 µg/mL) | MIC [2]: 50 µM (≈ 21.4 µg/mL) | MIC [3]: 50 µM (≈ 21.4 µg/mL) | MIC [4]: 12.5 µM (≈ 5.36 µg/mL) | IC50 [5]: 1100 nM

O=C(O)c1cc(F)ccc1/N=C/c1nc(-c2ccc(C(F)(F)F)cc2)oc1O
MIC [1]: 200 µM (≈ 78.9 µg/mL) | MIC [2]: 100 µM (≈ 39.4 µg/mL) | MIC [3]: 200 µM (≈ 78.9 µg/mL) | MIC [4]: 100 µM (≈ 39.4 µg/mL) | IC50 [5]: 1900 nM

CC(=O)Nc1ccc(/N=C/c2nc(-c3ccc(C(F)(F)F)c(F)c3)oc2O)c(C(=O)O)c1
MIC [1]: > 200 µM | MIC [2]: > 200 µM | MIC [3]: > 200 µM | MIC [4]: 200 µM (≈ 90.3 µg/mL) | IC50 [5]: 130 nM

Cc1ccc(/N=C/c2nc(-c3ccc(C(F)(F)F)cc3)oc2O)c(C(=O)O)c1
MIC [1]: 100 µM (≈ 39 µg/mL) | MIC [2]: > 200 µM | MIC [3]: 100 µM (≈ 39 µg/mL) | MIC [4]: 100 µM (≈ 39 µg/mL) | IC50 [5]: 830 nM

O=C(O)c1cc(I)ccc1/N=C/c1nc(-c2ccc(Cl)cc2)oc1O
MIC [1]: 200 µM (≈ 93.7 µg/mL) | MIC [2]: 25 µM (≈ 11.7 µg/mL) | MIC [3]: 50 µM (≈ 23.4 µg/mL) | MIC [4]: 12.5 µM (≈ 5.86 µg/mL) | IC50 [5]: 1300 nM

O=C(O)c1cc(Br)c(Cl)cc1/N=C/c1nc(-c2ccc(Cl)cc2)oc1O
MIC [1]: > 200 µM | MIC [2]: > 200 µM | IC50 [5]: > 20000 nM

Cc1ccc(/N=C/c2nc(-c3cccc(OC(F)(F)F)c3)oc2O)c(C(=O)O)c1
MIC [1]: 25 µM (≈ 10.2 µg/mL) | MIC [2]: 200 µM (≈ 81.3 µg/mL) | MIC [3]: 100 µM (≈ 40.6 µg/mL) | IC50 [6]: 4400 nM | MIC [4]: 25 µM (≈ 10.2 µg/mL)

O=C(O)c1ccccc1/N=C/c1nc(-c2ccc(Cl)cc2)oc1O
MIC [1]: > 200 µM | MIC [2]: > 200 µM | MIC [3]: > 200 µM | MIC [4]: > 200 µM | IC50 [5]: 15000 nM

O=C(O)c1cc(Br)ccc1/N=C/c1nc(-c2cccc(OC(F)(F)F)c2)oc1O
MIC [1]: 25 µM (≈ 11.8 µg/mL) | MIC [2]: 50 µM (≈ 23.6 µg/mL) | MIC [3]: 25 µM (≈ 11.8 µg/mL) | MIC [4]: 12.5 µM (≈ 5.89 µg/mL) | IC50 [5]: 15000 nM

COc1ccc(-c2nc(/C=N/c3ccc(F)cc3C(=O)O)c(O)o2)cc1
MIC [1]: > 200 µM | MIC [2]: > 200 µM | IC50 [5]: > 20000 nM

O=C(O)c1cc(Cl)ccc1/N=C/c1nc(-c2cccc(OC(F)(F)F)c2)oc1O
MIC [1]: 50 µM (≈ 21.3 µg/mL) | MIC [2]: 100 µM (≈ 42.7 µg/mL) | MIC [3]: 50 µM (≈ 21.3 µg/mL) | MIC [4]: 25 µM (≈ 10.7 µg/mL) | IC50 [5]: 20000 nM

O=C(O)c1ccccc1/N=C/c1nc(-c2ccccc2)oc1O
IC50 [5]: > 20000 nM

Cc1ccc(/N=C/c2nc(-c3ccc(C(F)(F)F)c(F)c3)oc2O)c(C(=O)O)c1
MIC [1]: 25 µM (≈ 10.2 µg/mL) | MIC [2]: 100 µM (≈ 40.8 µg/mL) | MIC [3]: 100 µM (≈ 40.8 µg/mL) | MIC [4]: 25 µM (≈ 10.2 µg/mL) | IC50 [5]: 270 nM

O=C(O)c1cc(F)ccc1/N=C/c1nc(-c2ccc(Cl)cc2)oc1O
MIC [1]: > 200 µM | MIC [2]: 100 µM (≈ 36.1 µg/mL) | MIC [3]: 100 µM (≈ 36.1 µg/mL) | MIC [4]: 200 µM (≈ 72.1 µg/mL) | IC50 [5]: 2100 nM

O=C(O)c1cc(Br)ccc1/N=C/c1nc(-c2ccc(Cl)cc2)oc1O
MIC [1]: > 200 µM | MIC [2]: 100 µM (≈ 42.2 µg/mL) | MIC [3]: 200 µM (≈ 84.3 µg/mL) | MIC [4]: 100 µM (≈ 42.2 µg/mL) | IC50 [5]: 3400 nM

O=C(O)c1cc(Br)c(Cl)cc1/N=C/c1nc(-c2ccc(C(F)(F)F)cc2)oc1O
MIC [1]: > 200 µM | MIC [2]: 100 µM (≈ 49 µg/mL) | MIC [3]: 50 µM (≈ 24.5 µg/mL) | MIC [4]: 100 µM (≈ 49 µg/mL) | IC50 [5]: 2000 nM
